The target in one experiment is GluN1/GluN2A (Rattus norvegicus, UniProt P35439+Q00959). Description: Whole-cell voltage-clamp recordings, HEK293 cells, rapid solution exchange. It is filed as cell-based. The settings on record: 50 μM glutamate. Summed up:
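HEK293 cells were plated on poly-D-lysine coverslips about 48 h ahead and calcium-phosphate cotransfected with GluN1, GluN2A and GFP (1:1:1). 200 μM D,L-APV and 200 μM 7-chlorokynurenic acid were added after transfection. Whole-cell recording was done about 24 h later at −60 mV and 23°C on lifted cells with piezo-driven theta-glass exchange.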

Experiment [1] relates to GluN2B-containing NMDA receptors. Conditions: ref Williams, 1993; cited from earlier work.
[2] abbreviates: brief application (10 ms) of 1000 μM glycine, antagonist 0.3 μM.

Results on three molecules are retold here after PMC3355950 (The Journal of Neuroscience, 2012).

Each structure is given as a SMILES string.

GluN1/GluN2A, sequence (Q00959 23-1464, other chains not shown): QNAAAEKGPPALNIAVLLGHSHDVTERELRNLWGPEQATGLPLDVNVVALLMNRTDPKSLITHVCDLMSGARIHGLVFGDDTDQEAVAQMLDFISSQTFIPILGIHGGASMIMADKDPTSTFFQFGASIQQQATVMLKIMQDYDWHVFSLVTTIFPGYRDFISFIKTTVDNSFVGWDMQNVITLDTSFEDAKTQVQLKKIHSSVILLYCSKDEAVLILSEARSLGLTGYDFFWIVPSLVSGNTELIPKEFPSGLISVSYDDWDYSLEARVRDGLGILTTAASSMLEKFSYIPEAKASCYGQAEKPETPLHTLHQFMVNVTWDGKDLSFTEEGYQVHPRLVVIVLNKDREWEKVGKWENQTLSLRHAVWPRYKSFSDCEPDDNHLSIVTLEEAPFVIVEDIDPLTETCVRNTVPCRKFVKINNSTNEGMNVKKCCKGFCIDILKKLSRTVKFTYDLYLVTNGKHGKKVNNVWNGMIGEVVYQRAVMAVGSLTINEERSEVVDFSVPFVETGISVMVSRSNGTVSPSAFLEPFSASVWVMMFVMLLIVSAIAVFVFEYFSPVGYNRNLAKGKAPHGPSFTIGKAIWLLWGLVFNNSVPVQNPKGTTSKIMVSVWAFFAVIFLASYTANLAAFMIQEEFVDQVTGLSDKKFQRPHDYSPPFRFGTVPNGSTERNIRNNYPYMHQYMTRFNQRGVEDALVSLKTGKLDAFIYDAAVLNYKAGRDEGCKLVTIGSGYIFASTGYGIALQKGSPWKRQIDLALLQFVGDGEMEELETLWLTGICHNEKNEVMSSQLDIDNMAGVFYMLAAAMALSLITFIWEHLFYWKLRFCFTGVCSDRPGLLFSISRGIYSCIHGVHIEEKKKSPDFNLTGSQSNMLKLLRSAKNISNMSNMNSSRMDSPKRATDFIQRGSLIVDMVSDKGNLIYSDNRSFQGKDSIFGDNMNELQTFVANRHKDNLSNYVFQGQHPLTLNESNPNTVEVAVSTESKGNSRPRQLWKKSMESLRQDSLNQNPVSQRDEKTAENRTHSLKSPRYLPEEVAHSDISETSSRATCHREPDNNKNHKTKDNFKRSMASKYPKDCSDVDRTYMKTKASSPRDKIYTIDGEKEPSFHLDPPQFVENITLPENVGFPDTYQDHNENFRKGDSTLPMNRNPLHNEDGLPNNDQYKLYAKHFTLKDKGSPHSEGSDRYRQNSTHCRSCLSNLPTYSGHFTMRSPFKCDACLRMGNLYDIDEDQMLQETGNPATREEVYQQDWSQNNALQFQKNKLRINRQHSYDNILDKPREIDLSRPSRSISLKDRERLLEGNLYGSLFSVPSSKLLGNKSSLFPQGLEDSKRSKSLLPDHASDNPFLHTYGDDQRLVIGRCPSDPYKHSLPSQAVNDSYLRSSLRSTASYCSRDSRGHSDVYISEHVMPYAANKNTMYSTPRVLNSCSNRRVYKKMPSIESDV

On to `O=C(O)c1cc(O)c2c(Cl)cc(Cl)cc2n1` [DCKA, 7,5-dichlorokynurenic acid], for which the “Peak response to a brief glycine application” value on GluN1/GluN2A (0.3 μM, 1 mM glycine 10 ms) was 43 ± 13 % of control. Moreover, the “Effect on deactivation time course” value on GluN1/GluN2A (0.3 μM, brief (10 ms) or long (5 seconds) 1 mM glycine) is “did not alter the deactivation time course”.
Take `CC(C(O)c1ccc(O)cc1)N1CCC(Cc2ccccc2)CC1` (stereo not shown) [ifenprodil]: the “selectivity for GluN2B-containing NMDA receptors” value in experiment [1] is reported as “over 500 fold”.
Take `O=C(O)c1cc(O)c2ccc(Cl)cc2n1` [7CKA, 7-chlorokynurenic acid]: at GluN1/GluN2A (setting [2]), the “% fast” value is 34 ± 6%, the τfast is reported as 46 ± 7 ms and the τslow is listed as 158 ± 10 ms. In addition, the “deactivation time constant, mono-exponential fit (τslow)” value on GluN1/GluN2A (long application (5 seconds) of 1000 μM glycine, antagonist 0.3 μM) stood at 128 ± 14 ms.
